Published values pooled from the literature.
Each line is one published result; the experiments were not run side by side.
Target: Dual specificity protein kinase TTK (TTK, Homo sapiens, UniProt P33981)
Residues used in one study (P33981 1-857): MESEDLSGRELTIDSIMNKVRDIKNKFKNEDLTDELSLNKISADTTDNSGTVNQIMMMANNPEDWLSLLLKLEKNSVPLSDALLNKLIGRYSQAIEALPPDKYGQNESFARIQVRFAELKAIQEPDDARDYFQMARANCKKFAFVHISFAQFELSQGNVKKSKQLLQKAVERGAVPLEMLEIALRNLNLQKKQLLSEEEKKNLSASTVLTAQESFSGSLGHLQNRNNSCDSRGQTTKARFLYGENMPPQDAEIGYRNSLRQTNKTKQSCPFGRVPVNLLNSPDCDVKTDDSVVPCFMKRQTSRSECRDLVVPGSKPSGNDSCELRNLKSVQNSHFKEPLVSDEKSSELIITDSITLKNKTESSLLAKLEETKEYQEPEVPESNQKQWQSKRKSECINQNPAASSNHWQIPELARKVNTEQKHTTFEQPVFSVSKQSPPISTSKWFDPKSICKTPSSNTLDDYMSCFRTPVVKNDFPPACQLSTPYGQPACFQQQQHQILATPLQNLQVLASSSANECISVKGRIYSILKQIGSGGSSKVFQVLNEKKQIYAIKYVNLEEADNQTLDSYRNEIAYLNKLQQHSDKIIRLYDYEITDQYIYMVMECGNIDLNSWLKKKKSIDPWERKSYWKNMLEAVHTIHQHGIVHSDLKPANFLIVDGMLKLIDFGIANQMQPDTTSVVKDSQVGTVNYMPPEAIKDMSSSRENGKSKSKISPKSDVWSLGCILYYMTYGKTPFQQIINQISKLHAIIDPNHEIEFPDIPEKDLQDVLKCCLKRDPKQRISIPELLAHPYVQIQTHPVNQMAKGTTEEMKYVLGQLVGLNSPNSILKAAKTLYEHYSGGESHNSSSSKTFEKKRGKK

SMILES | read-out | mode | method | tested at | quantity | result
N#CC1c2c([nH]c3c(Cl)c(Cl)ccc23)C(=O)NC12CCCCC2 (racemic) | thermal stability | – | DSF | 10 µM | ΔTm | 0.9 °C
Cc1ccc(C(=O)Nc2ccc(CN3CCN(C)CC3)c(C(F)(F)F)c2)cc1C#Cc1cnc2cccnn12 | enzyme activity | – | – | 23.5 nM | remaining activity | 77%
CN(C(=O)c1ccccc1)c1cc(N(C)c2ccc3c(c2)CCc2ccc(C(=O)NCCN4CCOCC4)cc2C3=O)ccc1F | cell-free assay | – | competition with immobilised ligand | 1 µM | remaining binding | 87%
Oc1cccc(-c2nc(N3CCOCC3)c3oc4ncccc4c3n2)c1 | enzyme activity | inhibitor | – | 10 µM | remaining activity | 66%
CCOCCn1cc(C(=O)Nc2ccc(-n3nc(-c4cccnc4)cc3C(F)(F)F)cn2)ccc1=O | cell-free assay | – | competition with immobilised ligand | 1 µM | remaining binding | 100%
N#CCCc1ccc2c(c1)-c1[nH]c3ccc([N+](=O)[O-])cc3c1CC(=O)N2 | cell-free assay | – | – | 0.5 µM | remaining signal | 71.7%
FC(F)(F)Oc1cccc(-c2cnc3ccc(-c4ccncc4)nn23)c1 | enzyme activity | inhibitor | radiometric | 1 µM | activity vs control | 70%
Cn1c(=O)n(-c2ccc(C(C)(C)C#N)cc2)c2c3cc(-c4cnc5ccccc5c4)ccc3ncc21 | enzyme activity | inhibitor | – | 10 µM | remaining activity | 91%
COc1cc(Nc2cnc(C#N)c(O[C@H](C)CN(C)C)n2)ncc1-c1cnn(C)c1 | enzyme activity | inhibitor | radiometric | 1 µM | remaining activity | 81%
Cn1c2c(c3ccc(Cl)c(Cl)c31)C(C#N)C1(CCN(C(=O)OC(C)(C)C)CC1)NC2=O (racemic) | thermal stability | – | DSF | 10 µM | ΔTm | 0 °C
Nc1nc(Nc2ccc(S(N)(=O)=O)cc2)nn1C(=O)c1c(F)cccc1F | cell-free assay | – | – | 0.5 µM | remaining signal | 77.5%
Cn1c2c(c3ccc(Cl)c(Cl)c31)C(C#N)C1(CCCCC1)NC2=O (racemic) | thermal stability | – | DSF | 10 µM | ΔTm | 0.7 °C
C#Cc1cccc(Nc2ncnc3cc(OCCOC)c(OCCOC)cc23)c1 | cell-free assay | – | – | 0.5 µM | remaining signal | 91.8%
NS(=O)(=O)c1cc(NC(=O)C2(c3ccccc3Cl)CC2)ccc1Oc1cccc(Cl)c1 | cell-free assay | – | competition with immobilised ligand | 1 µM | remaining binding | 100%
Oc1cccc(-c2nc(N3CCOCC3)c3oc4ncccc4c3n2)c1 | cell-free assay | – | – | 0.5 µM | remaining signal | 93.3%
O=C(NC[C@@H]1[C@H]2CN(C(=O)OCc3cc(C(F)(F)F)cc(C(F)(F)F)c3)C[C@@H]12)c1ccc2[nH]nnc2c1 | cell-free assay | – | competition with immobilised ligand | 1 µM | remaining binding | 91%
Nc1ncnc2occ(-c3ccc(NC(=O)Nc4cc(C(F)(F)F)ccc4F)cc3)c12 | cell-free assay | – | – | 20 µM | remaining signal | 4.5%
CC(C)(C)c1nc2c(s1)c1nc(N)ncc1c1ccc(NS(=O)(=O)c3c(F)cccc3F)c(F)c12 | enzyme activity | inhibitor | radiometric | 1 µM | remaining activity | 90%
FC(F)(F)c1ccc2c(c1)nc(-c1cccnc1)n2C1CC1 | cell-free assay | – | competition with immobilised ligand | 1 µM | remaining binding | 100%
Cn1c2c(Cl)c(Cl)ccc2c2cn[nH]c(=O)c21 | thermal stability | – | DSF | 10 µM | ΔTm | 0.6 °C
Cc1c[nH]c2nccc(Oc3c(F)cc(Nc4cc(Cl)nc(N)n4)cc3F)c12 | cell-free assay | – | competition with immobilised ligand | 0.1 µM | remaining binding | 96%
CN1CC(Oc2cnc(C#N)cc2-c2ccn3nc(NC(=O)C4CC4)cc3c2)C1 | enzyme activity | inhibitor | – | 1 µM | inhibition | 12%
